Columns and labels:
[1] = Apparent permeability of compound in dog MDCKII cells; assay type: ADME, cell-based, Canis lupus familiaris, MDCK-II; details: MDCK
[2] = molecular target: T1, Mitogen-activated protein kinase kinase kinase kinase 1 (Homo sapiens, UniProt Q92918); assay: Displacement of Tracer 222 from N-terminal GST-tagged human recombinant HPK1 (1 to 346 residues ) expressed in baculovirus-infected Sf9 cells incubated for 1 hr by HTRF lanthascreen binding assay
Summary of the method: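 Binding (tracer-displacement) format run with tracer at a concentration approximately equal to its Kd; IC50 derived from displacement.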
Target sequence in this assay (Q92918 whole entry, the tested form may be a part): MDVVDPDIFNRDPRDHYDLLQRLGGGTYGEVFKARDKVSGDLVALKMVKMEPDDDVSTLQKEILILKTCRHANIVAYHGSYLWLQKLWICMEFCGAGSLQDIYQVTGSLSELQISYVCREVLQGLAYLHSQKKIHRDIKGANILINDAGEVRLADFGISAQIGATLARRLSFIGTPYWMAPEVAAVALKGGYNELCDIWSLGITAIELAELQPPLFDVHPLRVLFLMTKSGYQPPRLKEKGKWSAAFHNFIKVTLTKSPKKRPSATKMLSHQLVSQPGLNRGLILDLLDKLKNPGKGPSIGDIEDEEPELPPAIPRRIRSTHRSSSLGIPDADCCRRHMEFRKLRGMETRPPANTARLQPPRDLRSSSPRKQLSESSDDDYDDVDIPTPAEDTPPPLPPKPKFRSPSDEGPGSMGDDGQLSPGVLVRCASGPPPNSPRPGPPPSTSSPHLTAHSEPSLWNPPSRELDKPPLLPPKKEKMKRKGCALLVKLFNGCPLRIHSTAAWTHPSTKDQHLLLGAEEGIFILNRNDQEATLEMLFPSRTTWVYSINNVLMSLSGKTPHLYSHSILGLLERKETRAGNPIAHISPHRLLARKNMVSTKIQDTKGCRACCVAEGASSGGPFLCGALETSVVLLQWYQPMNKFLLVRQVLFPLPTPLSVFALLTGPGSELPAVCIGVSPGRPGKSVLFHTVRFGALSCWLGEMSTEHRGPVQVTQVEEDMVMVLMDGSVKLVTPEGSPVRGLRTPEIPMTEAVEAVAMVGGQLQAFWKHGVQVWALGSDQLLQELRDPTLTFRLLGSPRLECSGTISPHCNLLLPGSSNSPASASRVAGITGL

[3] = species on record: Homo sapiens; assay: Selectivity ratio of IC50 for CDK2 (unknown origin) by ATP competitive binding assay to IC50 for N-terminal GST-tagged human recombinant HPK1 (1 to 346 residues ) expressed in baculovirus-infected Sf9 cells by HTRF lanthascreen binding assay
Summary of the method: (§1)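 Ratio of off-target kinase IC50 (JAK1, JAK2 or CDK2) to HPK1 IC50. The off-target kinase assays were run at ATP approximately equal to Km(ATP). HPK1 IC50 came from the tracer-displacement assay with tracer at approximately Kd(tracer).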

[4] = Total Plasma clearance in Wistar Han rat at 0.5 mg/kg, iv or 0.5 mg/kg, po; assay type: ADME, organism-based
Summary of the method: (§2)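 Male Wistar Han rats given 0.5 mg/kg intravenously and 0.5 mg/kg orally, both as solutions in DMSO/PEG400/H2O. Plasma clearance, volume of distribution, half-life and oral bioavailability determined. Unbound parameters correct for plasma protein binding.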

[5] = Half life in Wistar Han rat at 0.5 mg/kg, iv or 0.5 mg/kg, po; assay type: ADME, organism-based; details: in vivo; summary of the method: as §2
[6] = Unbound clearance in Wistar Han rat at 0.5 mg/kg, iv or 0.5 mg/kg, po; assay type: ADME, organism-based; details: in vivo; summary of the method: as §2
[7] = species on record: Homo sapiens; assay: Selectivity ratio of IC50 for JAK1 (unknown origin) by ATP competitive binding assay to IC50 for N-terminal GST-tagged human recombinant HPK1 (1 to 346 residues ) expressed in baculovirus-infected Sf9 cells by HTRF lanthascreen binding assay; summary of the method: as §1
[8] = Oral bioavailability in Wistar Han rat at 0.5 mg/kg; assay type: ADME, organism-based; details: in vivo; summary of the method: as §2
[9] = Volume of distribution in Wistar Han rat at 0.5 mg/kg, iv or 0.5 mg/kg, po; assay type: ADME, organism-based; details: in vivo; summary of the method: as §2
[10] = molecular target: T1, Mitogen-activated protein kinase kinase kinase kinase 1; assay: Inhibition of HPK1 in human PBMC assessed as inhibition of SLP76 phosphorylation by ELISA
Summary of the method: (§3)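 Target-engagement assay in human peripheral blood mononuclear cells with ELISA readout of SLP76 phosphorylation. Total-cell IC50 reported. Unbound IC50 obtained by correcting for compound binding to the 10% FBS present in the assay medium.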
Target sequence in this assay (Q92918 whole entry, the tested form may be a part): as above

[11] = species on record: Homo sapiens; assay: Selectivity ratio of IC50 for JAK2 (unknown origin) by ATP competitive binding assay to IC50 for N-terminal GST-tagged human recombinant HPK1 (1 to 346 residues ) expressed in baculovirus-infected Sf9 cells by HTRF lanthascreen binding assay; summary of the method: as §1
[12] = molecular target: T1, Mitogen-activated protein kinase kinase kinase kinase 1; assay: Inhibition of HPK1 in human PBMC assessed as unbound concentration required for inhibition of SLP76 phosphorylation by ELISA corrected to binding to 10% FBS; summary of the method: as §3
Target sequence in this assay (Q92918 whole entry, looked up, the tested form may be a part): as the sequence (Q92918 whole entry, the tested form may be a part) above

[13] = Unbound volume of distribution in Wistar Han rat at 0.5 mg/kg, iv or 0.5 mg/kg, po; assay type: ADME, organism-based; details: in vivo; summary of the method: as §2
[14] = Volume of distribution in Wistar Han rat at 0.1 mg/kg, iv; assay type: ADME, organism-based; details: in vivo
Summary of the method: (§4)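 Male Wistar Han rats dosed intravenously at 0.1 mg/kg, given as a solution in DMSO/PEG400/H2O. Plasma PK parameters derived: total plasma clearance, volume of distribution, mean residence time and half-life. Unbound clearance accounts for plasma protein binding.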

[15] = Half life in Wistar Han rat at 0.1 mg/kg, iv; assay type: ADME, organism-based; details: in vivo; summary of the method: as §4
[16] = Total Plasma clearance in Wistar Han rat at 0.1 mg/kg, iv; assay type: ADME, organism-based; summary of the method: as §4
[17] = Mean residence time in Wistar Han rat at 2 mg/kg, iv; assay type: ADME, organism-based; details: in vivo
Summary of the method: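 Male Wistar Han rats received a single intravenous dose of 2 mg/kg, formulated as a solution in 30% captisol/70% water. Mean residence time derived from plasma concentration–time data.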

[18] = Mean residence time in Wistar Han rat at 0.1 mg/kg, iv; assay type: ADME, organism-based; details: in vivo; summary of the method: as §4

SMILES	IC50 [2]	Ratio IC50 [3]	Ratio IC50 [7]	Ratio IC50 [11]	other results
COc1cccc(F)c1-c1cc2c(cn1)cnn2-c1cccc(N2C[C@@H]3C[C@H]2CN3C)n1	1.9 nM	61	5190	599	Papp [1]: 34 ×10⁻⁶ cm/s; clearance [4]: 4.2 mL/min/kg; half-life [5]: 1.8 h; CL free [6]: 2962 mL/min/kg; bioavailability [8]: > 100%; Vd [9]: 0.5 L/kg; IC50 [10]: 4300 nM; fIC50 [12]: 1.1 µM
COc1cccc(F)c1-c1cc2c(cn1)cnn2-c1cccc(N2CC3CCC(C2)N3C)n1	1.1 nM	61	8960	1450	Papp [1]: 26 ×10⁻⁶ cm/s; clearance [4]: 19 mL/min/kg; half-life [5]: 2.1 h; Vdu [13]: 143 L/kg; CL free [6]: 1197 mL/min/kg; bioavailability [8]: 67%; Vd [9]: 2.3 L/kg; IC50 [10]: 4000 nM; fIC50 [12]: 0.3 µM
COc1cccc(F)c1-c1cc2c(cn1)cnn2-c1cccc(N2CCCC2=O)n1	213 nM				
COc1cccc(F)c1-c1cc2c(cn1)cnn2-c1ccc(N2CCOCC2)cc1	101 nM		99	99	
COc1cccc(F)c1-c1cc2c(cn1)cnn2-c1cccc(N2CCCCC2)n1	40 nM	43	252	26	
Cc1cccc(F)c1-c1cc2c(cnn2-c2ccc(N3CCN(C)CC3)cc2)cc1C#N	28 nM	357	357		Papp [1]: < 8 ×10⁻⁶ cm/s; Vd [14]: 18 L/kg; half-life [15]: 2.2 h; IC50 [10]: > 10000 nM; clearance [16]: 151 mL/min/kg
COc1cccc(F)c1-c1cc2c(cn1)cnn2-c1ccccc1	1050 nM		10	10	
Cc1cccc(C)c1-c1cc2c(cn1)cnn2-c1ccc(N2CCN(C)CC2)cc1	284 nM	35	35	35	
COc1cccc(F)c1-c1cc2c(cn1)cnn2-c1ccnc(N2CCN(C)CC2)n1	6.7 nM	10	1480	125	
COc1ccncc1-c1ccc2cnn(-c3ccnc(N4CCOCC4)c3)c2c1	2200 nM		4	4	Vd [14]: 2.1 L/kg; clearance [16]: 31 mL/min/kg; MRT [17]: 1.2 h
COc1cccc(F)c1-c1cc2c(cn1)cnn2-c1ccc(N2CCN(C)CC2)cc1	89 nM	112	112	112	
COC(=O)N1CCN(c2cccc(-n3ncc4cnc(-c5c(F)cccc5OC)cc43)n2)CC1	32 nM	11	65	5	
COc1cccc(F)c1-c1cc2c(cn1)cnn2-c1cccc(N2CC(N)C2)n1	32 nM	10	59	24	
CN1CCN(c2cc(-c3n[nH]c4cnc(-c5cnn6c5CCC6)cc34)ccn2)CC1	15 nM		45	32	MRT [18]: 1.9 h; Vd [14]: 15 L/kg; clearance [16]: 130 mL/min/kg
COc1cccc(F)c1-c1cc2c(cn1)cnn2-c1cc(Cl)cc(N2CCN(C)CC2)n1	1.8 nM	597	347	134	
COc1cccc(F)c1-c1cc2c(cn1)cnn2-c1ccc(N2CCN(C)CC2)cn1	31 nM	77	95	61	
COc1cccc(F)c1-c1cc2c(cn1)cnn2-c1cccc(N)n1	518 nM				
COc1cccc(F)c1-c1cc2c(cn1)cnn2-c1cccc(N2CC3(CCCNC3)C2)n1	13 nM	45	792	177	
CN1CCN(c2ccc(-n3ncc4cnc(-c5ccccc5)cc43)cc2)CC1	826 nM		12	12	
CNC1CCN(c2cccc(-n3ncc4cnc(-c5c(F)cccc5OC)cc43)n2)CC1	17 nM	8.5	112	90	
